In ChEMBL document CHEMBL1141219, “Chemoenzymatic synthesis of a series of 4-substituted glutamate analogues and pharmacological characterization at human glutamate transporters subtypes 1-3” (J Med Chem, 2005):

B1: Excitatory amino acid transporter 1 (Homo sapiens), P43003 (protein)
chain: MTKSNGEEPKMGGRMERFQQGVRKRTLLAKKKVQNITKEDVKSYLFRNAFVLLTVTAVIVGTILGFTLRPYRMSYREVKYFSFPGELLMRMLQMLVLPLIISSLVTGMAALDSKASGKMGMRAVVYYMTTTIIAVVIGIIIVIIIHPGKGTKENMHREGKIVRVTAADAFLDLIRNMFPPNLVEACFKQFKTNYEKRSFKVPIQANETLVGAVINNVSEAMETLTRITEELVPVPGSVNGVNALGLVVFSMCFGFVIGNMKEQGQALREFFDSLNEAIMRLVAVIMWYAPVGILFLIAGKIVEMEDMGVIGGQLAMYTVTVIVGLLIHAVIVLPLLYFLVTRKNPWVFIGGLLQALITALGTSSSSATLPITFKCLEENNGVDKRVTRFVLPVGATINMDGTALYEALAAIFIAQVNNFELNFGQIITISITATAASIGAAGIPQAGLVTMVIVLTSVGLPTDDITLIIAVDWFLDRLRTTTNVLGDSLGAGIVEHLSRHELKNRDVEMGNSVIEENEMKKPYQLIAQDNETEKPIDSETKM
B2: Excitatory amino acid transporter 3 (Homo sapiens), P43005 (protein)
chain: MGKPARKGCEWKRFLKNNWVLLSTVAAVVLGITTGVLVREHSNLSTLEKFYFAFPGEILMRMLKLIILPLIISSMITGVAALDSNVSGKIGLRAVVYYFCTTLIAVILGIVLVVSIKPGVTQKVGEIARTGSTPEVSTVDAMLDLIRNMFPENLVQACFQQYKTKREEVKPPSDPEMNMTEESFTAVMTTAISKNKTKEYKIVGMYSDGINVLGLIVFCLVFGLVIGKMGEKGQILVDFFNALSDATMKIVQIIMCYMPLGILFLIAGKIIEVEDWEIFRKLGLYMATVLTGLAIHSIVILPLIYFIVVRKNPFRFAMGMAQALLTALMISSSSATLPVTFRCAEENNQVDKRITRFVLPVGATINMDGTALYEAVAAVFIAQLNDLDLGIGQIITISITATSASIGAAGVPQAGLVTMVIVLSAVGLPAEDVTLIIAVDWLLDRFRTMVNVLGDAFGTGIVEKLSKKELEQMDVSSEVNIVNPFALESTILDNEDSDTKKSYVNGGFAVDKSDTISFTQTSQF

Experiments:
[1] = substrate: C[C@H](C[C@H](N)C(=O)O)C(=O)O; assay: (§1) Binding affinity to human EAAT1 expressed in HEK293 cells in FMP (FLPR) assay; format: functional, cell-based
Outline: (§2)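 HEK293 cells stably expressing the human transporter, seeded on poly-D-lysine plates in DMEM with 10% dialyzed FBS and G-418 for 16–24 h. Cells washed in Krebs buffer (pH 7.4), then loaded with FMP dye for 30 min at 37 °C. Read at room temperature, excitation 530 nm and emission 560 nm, for up to 1 min after substrate addition. Non-substrate inhibitors were preincubated and tested against 30 μM Glu. Seven-concentration curves from maximal responses, duplicate, at least three times.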

[2] = substrate: N[C@@H](CCC(=O)O)C(=O)O; assay: as §1; format: functional, cell-based; outline: as §2
[3] = substrate: N[C@@H](C[C@@H](O)C(=O)O)C(=O)O; assay: as §1; format: functional, cell-based; outline: as §2
[4] = substrate: N[C@@H](C[C@H](O)C(=O)O)C(=O)O; assay: as §1; format: functional, cell-based; outline: as §2
[5] = substrate: N[C@@H](CCC(=O)O)C(=O)O; assay: (§3) Binding affinity to human EAAT3 expressed in HEK293 cells in FMP (FLPR) assay; format: functional, cell-based; outline: as §2
[6] = substrate: N[C@@H](C[C@H](O)C(=O)O)C(=O)O; assay: as §3; format: functional, cell-based; outline: as §2
[7] = biological target: Excitatory amino acid transporter 3 (Homo sapiens) (UniProt P43005); assay: Binding affinity to human EAAT3 expressed in HEK293 cells in FMP (FLPR) assay

Protein	Km [1] [µM]	Km [2] [µM]	Km [3] [µM]	Km [4] [µM]	Km [5] [µM]	Km [6] [µM]	Km [7] [µM]
B1	13	9.2	1000	140	–	–	–
B2	–	–	–	–	25	81	1000
